Only some compounds are listed: those with a hit (about 4.3% of all), similar ones and a draw of the others.
ALR inh – blocks human ALR sulfhydryl oxidase activity; purified ALR, DTT oxidation, H2O2 HRP-luminol luminescence; 290,000 tested, 3.8% active; AID 485317; inhibition, % (concentration not given with the values); P55789;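 active = mean replicate inhibition above about 79%, with every replicate also reaching it, limit read from the data; inconclusive = only one of the two criteria met; inactive = mean below limit and not every replicate reaching it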
Target sequence (P55789 whole entry, looked up): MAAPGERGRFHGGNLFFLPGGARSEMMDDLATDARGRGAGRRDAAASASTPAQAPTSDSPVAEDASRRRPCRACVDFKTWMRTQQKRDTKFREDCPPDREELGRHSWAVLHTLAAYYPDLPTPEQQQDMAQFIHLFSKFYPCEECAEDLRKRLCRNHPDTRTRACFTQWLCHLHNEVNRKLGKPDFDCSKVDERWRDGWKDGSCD
CAL PDZ FP-1 – inhibitors of human CAL PDZ peptide binding. Q9HD26. purified CAL PDZ, TMR-peptide fluorescence polarization, 1 h. inhibition, % at 20 µM. 330,000 tested, 0.02% active. AID 504414;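 active = highest replicate inhibition of at least 40%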
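Material – purified CerCALP PDZ construct · Detection – FP readout, S and P plane fluorescence · Measure – percent inhibition from loss of millipolarization · Controls – unlabelled peptide for full inhibition, DMSO wells as neutral · Probe or stimulus – TMR-labelled reporter peptide T*-PRC34 bound in PDZ groove · Times – 1 h at RT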
Rtt109 HAT inh – inhibitors of Candida albicans Rtt109/Vps75 histone acetyltransferase; AID 540336; inhibition, % at 34.9 µM; 330,000 tested, 0.16% active; purified Rtt109/Vps75, ThioGlo CoA-SH fluorescence, 4 h;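 active = inhibition of at least 50% in every replicate; inconclusive = best replicate reaches 50% inhibition but some replicates fall short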
Target sequence (Q5AAJ8 whole entry, looked up): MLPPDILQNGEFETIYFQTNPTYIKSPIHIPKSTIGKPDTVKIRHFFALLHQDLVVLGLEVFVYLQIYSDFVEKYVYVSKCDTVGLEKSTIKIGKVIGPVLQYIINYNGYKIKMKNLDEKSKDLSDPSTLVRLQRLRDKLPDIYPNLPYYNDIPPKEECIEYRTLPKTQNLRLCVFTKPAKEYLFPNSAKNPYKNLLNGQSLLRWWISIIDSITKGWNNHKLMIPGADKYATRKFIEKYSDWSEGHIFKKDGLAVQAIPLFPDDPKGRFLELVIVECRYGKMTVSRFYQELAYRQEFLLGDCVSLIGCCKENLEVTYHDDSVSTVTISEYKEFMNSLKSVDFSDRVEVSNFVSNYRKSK
Dyrk1A ADPGlo – blocks rat Dyrk1A kinase activity. AID 504441. ADP-Glo luminescence, NFATc1 peptide. Q63470. 310,000 tested, 0.43% active. inhibition, % at 12.5 µM; in the data active = inhibition above about 50%
CAL PDZ FP-2 – inhibitors of human CAL PDZ peptide binding | purified CAL PDZ, TMR-peptide fluorescence polarization, 1 h | inhibition, % at 24.9 µM | 300,000 tested, 0.92% active;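 active = mean inhibition of at least 30% with at least half of replicates also reaching 30%; inconclusive = no clear call, values can overlap the other calls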
Hits are given with their value.

How did COCCn1c(SCC(=O)Nc2ccc(OC)c(S(N)(=O)=O)c2)nc2ccccc2c1=O do in these assays?
ALR inh: inactive; CAL PDZ FP-1: inactive; Rtt109 HAT inh: inactive; Dyrk1A ADPGlo: inactive; CAL PDZ FP-2: 41

How did S=c1[nH]nc(-c2ccncc2)n1/N=C/C=C/c1ccccc1 do in these assays?
ALR inh: 92; CAL PDZ FP-1: inactive; Rtt109 HAT inh: inactive; CAL PDZ FP-2: inactive

How did CC1CCN(C(=S)c2ccc(N(C)C)cc2)CC1 do in these assays?
ALR inh: 99.1; CAL PDZ FP-1: inactive; Rtt109 HAT inh: inactive; Dyrk1A ADPGlo: inactive

What do the screens show for `COc1cc(-c2c(C#N)c(N)nc3c2CCCC3)ccc1O`?
ALR inh: inactive; CAL PDZ FP-1: inactive; Rtt109 HAT inh: inactive; Dyrk1A ADPGlo: inactive

How did CCOc1ccc(C(=O)/C=C/c2cc(OC)c(OC)c(OC)c2)cc1 do in these assays?
ALR inh: inactive; CAL PDZ FP-1: inactive; Rtt109 HAT inh: inactive; Dyrk1A ADPGlo: inactive; CAL PDZ FP-2: inactive

Results for COc1ccc(/C=C\C(=O)c2c(O)ccc3c(C)cc(=O)oc23)cc1 ?
ALR inh: 97; CAL PDZ FP-1: inactive; Rtt109 HAT inh: inactive; Dyrk1A ADPGlo: inactive; CAL PDZ FP-2: inactive

What do the screens show for `COc1cccc(NC(=S)NC(=O)/C=C/c2ccco2)c1`?
ALR inh: inactive; CAL PDZ FP-1: inactive; Rtt109 HAT inh: inactive; Dyrk1A ADPGlo: inactive

Results for Cc1nc(SCC(=O)Nc2ccc(CN3CCCC3)cc2)c2c(C)c(C)sc2n1 ?
ALR inh: 98.8; CAL PDZ FP-1: inactive; Rtt109 HAT inh: inactive; CAL PDZ FP-2: inactive

What do the screens show for `CC(C)c1ccc(NC(=O)CSc2nnc(CN3CCOCC3)n2C)cc1`?
ALR inh: 98; CAL PDZ FP-1: inactive; Rtt109 HAT inh: inactive; Dyrk1A ADPGlo: inactive; CAL PDZ FP-2: inactive

How did CCOc1ccc(S(=O)(=O)NNS(=O)(=O)c2ccc(C)cc2C)cc1 do in these assays?
ALR inh: 99; CAL PDZ FP-1: inactive; Rtt109 HAT inh: inactive; Dyrk1A ADPGlo: inactive; CAL PDZ FP-2: inactive

How did COc1cc(C(=O)N(C)CCOc2ccc(C)cc2)ccc1OC1CCN(C(C)=O)CC1 do in these assays?
CAL PDZ FP-1: inactive; Rtt109 HAT inh: inactive; Dyrk1A ADPGlo: inactive; CAL PDZ FP-2: inactive

Results for CSc1ccc(-c2nc3cnccn3c2Nc2ccc3c(c2)OCO3)cc1 ?
ALR inh: 99.6; CAL PDZ FP-1: inactive; Rtt109 HAT inh: inactive; Dyrk1A ADPGlo: inactive; CAL PDZ FP-2: inactive

How did Cc1cc(C)n(CCc2nc(-c3ccco3)cs2)n1 do in these assays?
ALR inh: 98.5; CAL PDZ FP-1: inactive; Rtt109 HAT inh: inactive; Dyrk1A ADPGlo: inactive; CAL PDZ FP-2: inactive

What do the screens show for `CCOC(=O)c1c(N)sc(-c2ccccc2)c1C`?
ALR inh: 99; CAL PDZ FP-1: inactive; Rtt109 HAT inh: inactive; Dyrk1A ADPGlo: inactive; CAL PDZ FP-2: inactive

How did CC1CCc2nc(NC(=O)CSc3nc4ccccc4o3)sc2C1 (stereo not drawn) do in these assays?
ALR inh: 98.8; CAL PDZ FP-1: inactive; Rtt109 HAT inh: inactive; Dyrk1A ADPGlo: inactive; CAL PDZ FP-2: inactive

How did Cc1cc(SCC(=O)c2ccc3c(c2)OCO3)nc2ccccc12 do in these assays?
ALR inh: inactive; CAL PDZ FP-1: inactive; Rtt109 HAT inh: inactive; Dyrk1A ADPGlo: inactive

Results for Cc1cc(N/N=C/c2ccc(O)cc2O)nc(N2CCOCC2)n1 ?
ALR inh: 97; CAL PDZ FP-1: inactive; Rtt109 HAT inh: inactive; Dyrk1A ADPGlo: inactive; CAL PDZ FP-2: inactive

What do the screens show for `CCC(C)[C@H](NC(=O)N1CCC(C)CC1)C(=O)OC` (stereo partly drawn)?
ALR inh: inactive; CAL PDZ FP-1: inactive; Rtt109 HAT inh: inactive; Dyrk1A ADPGlo: inactive; CAL PDZ FP-2: 52.5

Results for CCC(Sc1nc(-c2ccccc2)c(-c2ccccc2)[nH]1)C(=O)O (stereo not drawn) ?
ALR inh: 82; CAL PDZ FP-1: inactive; Rtt109 HAT inh: inactive; Dyrk1A ADPGlo: inactive; CAL PDZ FP-2: inactive

How did Cc1ccc(S(=O)(=O)N2CCOCC2)cc1C(=O)NC1CCN(Cc2ccccc2)CC1 do in these assays?
CAL PDZ FP-1: inactive; Rtt109 HAT inh: inactive; CAL PDZ FP-2: inactive

Results for Cc1ccc(NC(=O)CSc2nccn2Cc2ccco2)c(C)c1 ?
ALR inh: inconclusive; CAL PDZ FP-1: inactive; Rtt109 HAT inh: inactive; Dyrk1A ADPGlo: inactive; CAL PDZ FP-2: inactive

What do the screens show for `CC(C)c1ccc(NC2CCCN(C(=O)c3cc(C(C)C)[nH]n3)C2)cc1` (stereo not drawn)?
CAL PDZ FP-1: inactive; Rtt109 HAT inh: inactive; CAL PDZ FP-2: inactive

How did C/C(CCC1CC(C)OC1=O)=N/Nc1nc(-c2ccccc2)cs1 (stereo not drawn) do in these assays?
ALR inh: 98; CAL PDZ FP-1: inactive; Rtt109 HAT inh: inactive; Dyrk1A ADPGlo: inactive; CAL PDZ FP-2: inactive

What do the screens show for `CN(C)/C=N/C(=S)Nc1ccc(Cl)cc1Cl`?
ALR inh: inactive; CAL PDZ FP-1: inactive; Rtt109 HAT inh: inactive; Dyrk1A ADPGlo: inactive; CAL PDZ FP-2: inactive

Results for O=C(NCCN1CCOCC1)C(=O)NCC1OCCN1S(=O)(=O)c1ccc(F)cc1 (stereo not drawn) ?
ALR inh: inactive; CAL PDZ FP-1: inactive; Rtt109 HAT inh: inactive; Dyrk1A ADPGlo: inactive; CAL PDZ FP-2: 83

How did Cc1nc2ccccc2n1CC(=O)NC1CCCCCC1 do in these assays?
ALR inh: inactive; CAL PDZ FP-1: inactive; Rtt109 HAT inh: inactive; Dyrk1A ADPGlo: inactive; CAL PDZ FP-2: inactive

What do the screens show for `CC(C)C[C@H](NC(=O)c1[nH]cnc1C(=O)Nc1ccccc1)C(=O)OC(C)(C)C`?
ALR inh: inactive; CAL PDZ FP-1: inactive; Rtt109 HAT inh: inactive; Dyrk1A ADPGlo: inactive; CAL PDZ FP-2: inactive

Results for CCc1ccc2[nH]c3nc(N/N=C/c4ccc(O)cc4O)nnc3c2c1 ?
CAL PDZ FP-1: inactive; Rtt109 HAT inh: inactive; Dyrk1A ADPGlo: inactive; CAL PDZ FP-2: inactive

How did COc1ccc(N2CCN(C(=O)NCc3ccc(C)cc3)CC2)cc1 do in these assays?
ALR inh: inactive; CAL PDZ FP-1: inactive; Rtt109 HAT inh: inactive; Dyrk1A ADPGlo: inactive; CAL PDZ FP-2: inactive

What do the screens show for `O=C(O)CCc1ccc(-c2cccs2)n1Cc1ccco1`?
ALR inh: 99; CAL PDZ FP-1: inactive; Rtt109 HAT inh: inactive; Dyrk1A ADPGlo: inactive; CAL PDZ FP-2: inactive

Results for S=C(NNC(=S)Nc1ccccc1)Nc1ccccc1 ?
ALR inh: inactive; CAL PDZ FP-1: inactive; Rtt109 HAT inh: inactive; Dyrk1A ADPGlo: inactive; CAL PDZ FP-2: inactive

How did O=C(NCC1CCCO1)/C(=C\c1ccccc1F)NC(=O)c1ccccc1 (stereo not drawn) do in these assays?
ALR inh: inactive; CAL PDZ FP-1: inactive; Rtt109 HAT inh: inactive; Dyrk1A ADPGlo: inactive; CAL PDZ FP-2: inactive

Results for CC1=NN2C(=N)/C(=C\c3cc(C)n(Cc4ccccc4)c3C)C(=O)N=C2S1 ?
ALR inh: 97

How did CCCCn1c(N)c(N(CCOC)C(=O)c2sc3cc(F)ccc3c2Cl)c(=O)[nH]c1=O do in these assays?
ALR inh: inactive; CAL PDZ FP-1: inactive; Rtt109 HAT inh: inactive; Dyrk1A ADPGlo: inactive; CAL PDZ FP-2: inactive

What do the screens show for `Cc1ncc(CSc2nc3ccccc3[nH]2)c(N)n1`?
ALR inh: 88; CAL PDZ FP-1: inactive; Rtt109 HAT inh: inactive; Dyrk1A ADPGlo: inactive
